Converted amounts (≈) assume the structure as drawn. The source made the active and inactive calls. No cut-off for these calls is given here.
Key:
Staphylococcus aureus [1] = assay: Antibacterial activity against Staphylococcus aureus ATCC 29213; type: functional
Outline: (§1)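 Broth tube dilution MIC. Bacteria subcultured from stock onto agar and grown overnight at 37 ± 2 °C in ambient air. Overnight cultures went into broth adjusted to about 5 × 10⁸ CFU/mL. Inhibitor started at 50 µg/mL with doubling dilutions over 10 tubes in duplicate. Each tube received 0.01 mL of challenge broth.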

Bacillus subtilis [2] = assay: Antibacterial activity against Bacillus subtilis ATCC 14289; type: functional; outline: as §1
Staphylococcus aureus [3] = assay: Antibacterial activity against methicillin-resistant Staphylococcus aureus ATCC 33591; type: functional
Outline: as §1, with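 “MIC, performed by a contract lab.” for “MIC.”, “Bacteria were” for “Bacteria”, “in” for “with”, “dilutions,” for “dilutions over”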

Pseudomonas aeruginosa = assay: Antibacterial activity against Pseudomonas aeruginosa ATCC 27853; type: functional; outline: as §1
[4] = Inhibition of Bacillus subtilis NAD synthetase by fluorescence based assay
Outline: (§2)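 B. subtilis NAD synthetase, overexpressed and purified, 2.0 µg/mL. Coupled to yeast ADH (40 µg/mL) with 1% EtOH at pH 8.5: 58.5 mM HEPPS, 18.5 mM NH4Cl, 19.5 mM KCl, 9.75 mM MgCl2, 0.1 mM NaAD, 2.5% DMSO. No BOG; 0–0.01% Triton X-100. Started with 0.2 mM ATP. NADH read by fluorescence. Triplicate points; IC50 averaged over two experiments.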

[5] = (§3) Inhibition of Bacillus subtilis NAD synthetase in presence of 0.001% Triton X-100 by fluorescence based assay; outline: as §2
[6] = (§4) Inhibition of Bacillus subtilis NAD synthetase in presence of 0.01% Triton X-100 by fluorescence based assay; outline: as §2
[7] = Inhibition of yeast alcohol dehydrogenase by fluorescence based assay; design: species or system Saccharomyces cerevisiae
Outline: (§5)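 Yeast ADH 2.5 µg/mL in 60 mM HEPPS pH 8.5 with 0.5 mM NH4Cl, 20 mM KCl, 10 mM MgCl2, 60 mM ethanol, 2.5% DMSO and 0–0.01% Triton X-100. Started with 0.75 mM β-NAD and stopped with 1.2 M guanidine·HCl after 2 min. NADH fluorescence read at 355 nm excitation / 460 nm emission, pre-NAD blank subtracted. Triplicate points; IC50 averaged over two experiments.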

[8] = (§6) Inhibition of yeast alcohol dehydrogenase in presence of 0.001% Triton X-100 by fluorescence based assay; design: species or system Saccharomyces cerevisiae; outline: as §5
[9] = (§7) Inhibition of yeast alcohol dehydrogenase in presence of 0.01% Triton X-100 by fluorescence based assay; design: species or system Saccharomyces cerevisiae; outline: as §5
Bacillus subtilis [10] = assay: as §3; outline: as §2
Bacillus subtilis [11] = assay: as §4; outline: as §2
Saccharomyces cerevisiae [12] = assay: as §6; outline: as §5
Saccharomyces cerevisiae [13] = assay: as §7; outline: as §5

SMILES	MIC (Staphylococcus aureus [1]) [µM]	MIC (Bacillus subtilis [2]) [µM]	MIC (Staphylococcus aureus [3]) [µM]	IC50 [4] [µM]	further results
C[N+](C)(C)[C@@H](Cc1ccccc1)C(=O)OCCCCCCCCOc1ccc(OCc2ccccc2)cc1	0.78	0.78	0.78	22	MIC (Pseudomonas aeruginosa): > 50 µM; IC50 [5]: 16.5 µM; IC50 [6]: 37 µM; IC50 [7]: 27 µM; IC50 [8]: 69 µM; IC50 [9]: 266 µM
C[N+](C)(C)[C@H](C(=O)NCCCCCCCCOc1ccc(OCc2ccccc2)cc1)c1ccccc1		1.56	1.56	45	
C[N+](C)(C)[C@@H](Cc1ccccc1)C(=O)NCCCCCCCCOc1ccc(OCc2ccccc2)cc1	0.78	0.39	0.78	40	MIC (Pseudomonas aeruginosa): > 50 µM; IC50 [5]: 27.8 µM; IC50 [6]: 104 µM; IC50 [7]: > 1500 µM; IC50 [8]: > 1500 µM; IC50 [9]: > 1500 µM
COc1cccc(OC)c1C(=O)N[C@@H]1C(=O)N2[C@@H]1SC(C)(C)[C@@H]2C(=O)O [METHICILLIN]	1 (≈ 0.38 µg/mL)		32 (≈ 12.2 µg/mL)		
Clc1ccccc1C(c1ccccc1)(c1ccccc1)n1ccnc1 [CLOTRIMAZOLE]				> 1500	Activity (Bacillus subtilis [10]): inactive; Activity (Bacillus subtilis [11]): inactive; IC50 [7]: 96.5 µM; Activity (Saccharomyces cerevisiae [12]): inactive; Activity (Saccharomyces cerevisiae [13]): inactive
N=C(N)N[C@H](COCCCCCCCCOc1ccc(OCc2ccccc2)cc1)Cc1ccccc1		3.13 (≈ 1.58 µg/mL)	0.78 (≈ 0.393 µg/mL)	11	
C[N+](C)(C)[C@H](COCCCCCCCCOc1ccc(OCc2ccccc2)cc1)c1ccccc1		0.78	3.13	38	
O=C(O)c1cn(C2CC2)c2cc(N3CCNCC3)c(F)cc2c1=O [CIPROFLOXACIN]		0.5 (≈ 0.166 µg/mL)	0.5 (≈ 0.166 µg/mL)		
C[N+](C)(C)[C@@H](Cc1c[nH]c2ccccc12)C(=O)OCCCCCCCCOc1ccc(OCc2ccccc2)cc1				19	
N=C(N)N[C@@H](Cc1ccccc1)C(=O)NCCCCCCCCOc1ccc(OCc2ccccc2)cc1		3.13 (≈ 1.62 µg/mL)	1.56 (≈ 0.806 µg/mL)	12	
N=C(N)N[C@H](C(=O)NCCCCCCCCOc1ccc(OCc2ccccc2)cc1)c1ccccc1		1.56 (≈ 0.784 µg/mL)	1.56 (≈ 0.784 µg/mL)	19	
C[N+](C)(C)[C@H](COCCCCCCCCOc1ccc(OCc2ccccc2)cc1)Cc1ccccc1	0.78	0.39	1.56	21	MIC (Pseudomonas aeruginosa): > 50 µM
CC1(C)S[C@@H]2[C@H](NC(=O)[C@H](N)c3ccccc3)C(=O)N2[C@H]1C(=O)O [AMPICILLIN]		0.2 (≈ 0.0699 µg/mL)	> 50		
C[N+](C)(C)c1ccc(CC(=O)OCCCCCCCCOc2ccc(OCc3ccccc3)cc2)cc1	9.4	2	6.2	41	MIC (Pseudomonas aeruginosa): > 50 µM
CO[C@H]1/C=C/O[C@@]2(C)Oc3c(C)c(O)c4c(O)c(c(/C=N/N5CCN(C)CC5)c(O)c4c3C2=O)NC(=O)/C(C)=C\C=C\[C@H](C)[C@H](O)[C@@H](C)[C@@H](O)[C@@H](C)[C@H](OC(C)=O)[C@@H]1C [RIFAMPIN]		1.5 (≈ 1.23 µg/mL)			
C[N+](C)(C)[C@@H](Cc1ccc(O)cc1)C(=O)OCCCCCCCCOc1ccc(OCc2ccccc2)cc1		1.56	3.13	53	
N=C(N)N[C@H](COCCCCCCCCOc1ccc(OCc2ccccc2)cc1)c1ccccc1		3.13 (≈ 1.53 µg/mL)	0.78 (≈ 0.382 µg/mL)	11	
C[C@H]1c2cccc(O)c2C(=O)C2=C(O)[C@]3(O)C(=O)C(C(N)=O)=C(O)[C@@H](N(C)C)[C@@H]3[C@@H](O)[C@@H]21 [DOXYCYCLINE]	1.56 (≈ 0.693 µg/mL)	1.56 (≈ 0.693 µg/mL)	> 30		

— ChEMBL document CHEMBL1143671, “Antibacterial nicotinamide adenine dinucleotide synthetase inhibitors: amide- and ether-linked tethered dimers with alpha-amino acid end groups” (J Med Chem, 2007)
